Measured values taken from ChEMBL document CHEMBL1125666, “In vitro evaluation of phosphocholine and quaternary ammonium containing lipids as novel anti-HIV agents” (J Med Chem, 1991).

Key:
[1] = system: Human immunodeficiency virus 1; assay: Differential selectivity measured as the ratio of CEM-SS cell growth IC50 vs HIV plaque formation IC50.; type: functional
Summary of the method: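 Selectivity index taken as CEM-SS growth IC50 (48 h suspension culture, [3H]thymidine uptake) divided by HIV-1 syncytial plaque IC50 (day-5 plaque count in CEM-SS monolayers, 60–90 PFU). Both IC50s come from twofold dilutions over 0.03–20.0 μM.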

[2] = system: Human immunodeficiency virus 1; assay: In vitro inhibition of HIV-1 plaque formation; type: functional, organism-based
Summary of the method: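 HIV-1 syncytial plaque assay. CEM-SS cells in log phase, washed in PBS, 50 000 per well in serum-free RPMI-1640 on poly-L-lysine-coated wells, 30 min at 37 °C, 5% CO2. Inoculated with HIV-1 (60–90 PFU). After 60 min, overlay with or without compound at serial twofold dilutions, 0.03–20.0 μM. Second overlay on day 3. Plaques counted on day 5 to give IC50. Mean ± SD, n ≥ 3, or a single experiment.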

[3] = system: CEM-SS cells (Homo sapiens); assay: In vitro inhibition of CEM-SS cell growth by 50 %

| Compound | IC50 [2] [nM] | Ratio [1] | IC50 [3] [nM] |
| --- | --- | --- | --- |
| CCCCCCCCCCCCCCCCOCC(CP(=O)([O-])OCC[n+]1ccccc1)OC (stereo not drawn) | 2200 | 3.5 | 7700 |
| CCCCCCCCCCCCCCCCOCC(COP(=O)(O)OCCNC(C)(C)C)OCC (stereo not drawn) | > 5000 |  | 10000 |
| CCCCCCCCCCCCCCCCOCC(COP(=O)(O)OCCNC(C)C)OCC (stereo not drawn) | > 5000 |  | 7000 |
| CCCCCCCCCCCCCCCC(=O)NCC(COP(=O)([O-])OCC[N+](C)(C)C)OC (stereo not drawn) | 930 | 26.6 | 24700 |
| CCCCCCCCCCCCCCCCOCC(CN(C)CCO)OC (stereo not drawn) | 2100 | 1.5 | 3200 |
| CCCCCCCCCCCCCCCCOCC(COP(=O)([O-])OCC[n+]1ccccc1)OCC (stereo not drawn) | 4700 | 1.7 | 8100 |
| CCCCCCCCCCCCCCCCSCC(COP(=O)([O-])OCC[N+](C)(C)C)OCC (stereo not drawn) | 700 | 5.9 | 4100 |
| CCCCCCCCCCCCCCCCCCNC(=O)NCC(COP(=O)([O-])OCC[N+](C)(C)C)OCC (stereo not drawn) | 570 | 13.5 | 7700 |
| CCCCCCCCCCCCCCCCCCS(=O)(=O)CC(COP(=O)([O-])OCC[N+](C)(C)C)OCC (stereo not drawn) | 1200 | 7.5 | 9000 |
| CCCCCCCCCCCCCCCCOCC(CO)OCC (stereo not drawn) | > 5000 |  | > 20000 |
| CCCCCCCCCCCCCCCCSCC(C[N+](C)(C)CCO)OCC.[Br-] (stereo not drawn) | 630 | 8.1 | 5100 |
| CCCCCCCCCCCCCCCCCCOCC(COP(=O)([O-])OCC[N+](C)(C)C)OC (stereo not drawn) [EDELFOSINE] | 920 | 4.3 | 4000 |
| Cc1cn([C@H]2C[C@H](N=[N+]=[N-])[C@@H](CO)O2)c(=O)[nH]c1=O [ZIDOVUDINE] |  |  | 5600 |

Further compounds by falling IC50 [2], results first:

| IC50 [2] [nM] | Compound | Ratio [1] | IC50 [3] [nM] |
| --- | --- | --- | --- |
| 520 | CCCCCCCCCCCCCCCCOCC(C[N+](C)(C)C)OC.[Br-] (stereo not drawn) | 2.1 | 1100 |
| 490 | CCCCCCCCCCCCCCCCSCC(C[N+](C)(C)CC(O)CO)OC.[Br-] (stereo not drawn) | 4.1 | 2000 |
| 490 | CCCCCCCCCCCCCCCCCCSCC(COP(=O)([O-])OCC[N+](C)(C)C)OC (stereo not drawn) | 7.8 | 3800 |
| 460 | CCCCCCCCCCCCCCCC(=O)NCC(COP(=O)([O-])OCC[N+](C)(C)C)OCC (stereo not drawn) | 41.3 | 19000 |
| 410 | CCCCCCCCCCCCCCCCCCSCC(C[N+](C)(C)CCCO)OC.[I-] (stereo not drawn) | 9.8 | 4000 |
| 390 | CCCCCCCCCCCCCCCCSCC(C[N+](C)(C)C)OC.[Br-] (stereo not drawn) | 13.4 | 5300 |
| 380 | CCCCCCCCCCCCCCCCOCC[N+](C)(C)CCO.[I-] | 15.6 | 6000 |
| 370 | CCCCCCCCCCCCCCCCSCC(C[N+](C)(C)CCO)OC.[Br-] (stereo not drawn) | 5.7 | 2100 |
| 300 | CCCCCCCCCCCCCCCCOCC(C[N+]1(CO)CCCCC1)OCC.[I-] (stereo not drawn) | 8 | 2400 |
| 300 | CCCCCCCCCCCCCCCCCC(=O)NCC(COP(=O)([O-])OCC[N+](C)(C)C)OC (stereo not drawn) | 47.3 | 14200 |
| 280 | CCCCCCCCCCCCCCCCSCCOP(=O)([O-])OCC[N+](C)(C)C | 27.1 | 7600 |
| 280 | CCCCCCCCCCCCCCCCCC(=O)NCCOP(=O)([O-])OCC[N+](C)(C)C | 68.7 | 19300 |
| 270 | CCCCCCCCCCCCCCCCCCOCC(COP(=O)([O-])OCC[N+](C)(C)C)OCC (stereo not drawn) | 11.1 | 3000 |
| 240 | CCCCCCCCCCCCCCCCOCC[N+](C)(C)CCCO.[I-] | 6.1 | 1500 |
| 210 | CCCCCCCCCCCCCCCCOCC(C[n+]1ccccc1)OCC.[Br-] (stereo not drawn) | 5.2 | 1100 |
| 200 | CCCCCCCCCCCCCCCCCCOCC[N+](C)(C)CC(O)CO.[I-] (stereo not drawn) | 14.5 | 2900 |
| 160 | CCCCCCCCCCCCCCCCCCCC(=O)NCC(COP(=O)([O-])OCC[N+](C)(C)C)OCC (stereo not drawn) | 29.4 | 4700 |
| 160 | CCCCCCCCCCCCCCCCCC(=O)NCC(COP(=O)([O-])OCC[N+](C)(C)C)OCC (stereo not drawn) | 84.4 | 13500 |
